Compounds with a hit are over-represented: about 2.3% of the library has one in this group of screens.
TbMetRS inhib: blocks T. brucei methionyl-tRNA synthetase activity; inhibition, % at 11.9 µM; actives 0.4% (n = 360,000); purified T. brucei MetRS, ATP depletion, Kinase-Glo luminescence;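 active = inhibition above a per-plate cutoff of the control wells' mean inhibition plus 3 SD, cut at about 5.5% in these data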;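 note: 0% = DMSO wells median and 100% = median of wells with control inhibitor compound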
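Test system – parasite MetRS enzyme · Reagent – substrates ATP, L-methionine and bulk Escherichia coli tRNA · Doses – 11.9 µM compound single dose, 0.9% DMSO · Times – 15 min enzyme-compound preincubation, 2 h reaction, 10 min detection, 25 °C · Signal – Kinase-Glo luminescence, ATP depletion format · Controls – DMSO-only wells as low control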
PLC-gamma1 inh: blocks human PLC-gamma1 enzyme activity | P19174 | purified PLC-gamma1, fluorogenic substrate, fluorescence | inhibition, % at 12.2 µM | actives 0.84% (n = 370,000) | AID 720700; in the data active = inhibition above about 9.5%
Target sequence (P19174 whole entry, looked up): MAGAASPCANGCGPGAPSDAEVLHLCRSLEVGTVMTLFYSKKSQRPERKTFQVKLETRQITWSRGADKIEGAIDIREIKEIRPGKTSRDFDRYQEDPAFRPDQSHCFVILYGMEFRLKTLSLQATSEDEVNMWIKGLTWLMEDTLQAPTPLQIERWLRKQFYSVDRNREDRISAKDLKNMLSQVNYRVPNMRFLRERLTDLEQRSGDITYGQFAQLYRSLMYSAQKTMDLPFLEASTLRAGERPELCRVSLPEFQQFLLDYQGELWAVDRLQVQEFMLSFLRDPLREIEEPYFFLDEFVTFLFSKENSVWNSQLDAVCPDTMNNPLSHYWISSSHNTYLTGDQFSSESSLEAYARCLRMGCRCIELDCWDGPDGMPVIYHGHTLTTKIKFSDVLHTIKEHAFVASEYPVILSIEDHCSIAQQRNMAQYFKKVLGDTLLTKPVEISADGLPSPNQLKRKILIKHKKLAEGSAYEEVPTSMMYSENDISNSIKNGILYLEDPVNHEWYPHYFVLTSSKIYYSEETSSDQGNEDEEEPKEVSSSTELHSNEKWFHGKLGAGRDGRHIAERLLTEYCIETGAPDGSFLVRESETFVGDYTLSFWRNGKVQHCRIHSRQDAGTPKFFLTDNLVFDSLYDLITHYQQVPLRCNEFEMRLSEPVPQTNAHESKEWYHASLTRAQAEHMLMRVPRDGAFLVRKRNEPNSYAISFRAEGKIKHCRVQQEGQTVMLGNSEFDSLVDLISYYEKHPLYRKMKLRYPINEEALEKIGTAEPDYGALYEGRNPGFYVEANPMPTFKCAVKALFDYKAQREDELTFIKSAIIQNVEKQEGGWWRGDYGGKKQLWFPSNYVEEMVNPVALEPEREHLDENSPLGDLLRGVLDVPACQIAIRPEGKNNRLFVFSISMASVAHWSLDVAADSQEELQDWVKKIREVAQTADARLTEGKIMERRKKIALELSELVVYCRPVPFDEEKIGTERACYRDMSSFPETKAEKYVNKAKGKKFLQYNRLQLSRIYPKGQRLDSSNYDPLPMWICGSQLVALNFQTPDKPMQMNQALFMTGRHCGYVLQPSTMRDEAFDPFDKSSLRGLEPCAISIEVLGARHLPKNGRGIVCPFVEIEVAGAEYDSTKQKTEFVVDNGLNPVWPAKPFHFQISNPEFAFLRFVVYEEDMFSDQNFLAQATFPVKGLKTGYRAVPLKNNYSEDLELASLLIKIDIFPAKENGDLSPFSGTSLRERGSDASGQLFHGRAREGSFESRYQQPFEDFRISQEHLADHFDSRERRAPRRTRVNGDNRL
PLC-beta3 inh: inhibitors of human phospholipase C beta3 | Q01970 | Purified PLC-beta3, fluorogenic substrate, fluorescence | inhibition, % at 12.2 µM | actives 0.18% (n = 370,000) | AID 720704; in the data active = inhibition above about 11%;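 note: 0% = median of compound wells on plate and 100% = full blocker control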
ADAM17 inh: inhibits human ADAM17 | recombinant ADAM17, EDANS/DABCYL FRET peptide cleavage | actives 0.83% (n = 370,000) | inhibition, % at 6.95 µM | P78536 | AID 720648;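 active = inhibition above the mean of compounds lying between control limits plus 3 SD, set per campaign, cut at about 8.5% in these data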;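 note: 0% = DMSO-only wells as the low control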
ADAM10 inh: ADAM10 inhibition, QFRET primary screen; O14672; recombinant ADAM10, EDANS/DABCYL FRET peptide cleavage, 3 h; inhibition, % at 7 µM; actives 0.62% (n = 370,000); AID 720582;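 active = inhibition above a per-campaign cutoff equal to the mean of compounds falling between control-based bounds plus 3 SD, cut at about 20% in these data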;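 note: 0% = DMSO wells while the 100% control is not disclosed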
ADAM10 confirm: confirmation of inhibitors of human ADAM10; shares compounds with ADAM10 inh; ADAM10 QFRET peptide cleavage, EDANS fluorescence; inhibition, % at 6.95 µM; actives 1% (n = 2,100);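 active = inhibition above about 20% chosen separately for each screening run, limit read from the data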;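 note: 0% = DMSO wells and 100% = marimastat wells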
ADAM17 counter: inhibits human ADAM17 in ADAM10 exosite counter-screen; shares compounds with ADAM10 inh; ADAM17 QFRET peptide cleavage, EDANS fluorescence; inhibition, % at 6.95 µM; actives 0.5% (n = 2,100); AID 743214;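 active = mean triplicate inhibition above the solvent-only control wells' mean plus 3 SD, cut at about 12% in these data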;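 note: 0% = DMSO wells and 100% = marimastat wells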
ADAM10 counter: ADAM10 inhibition, counter-screen for ADAM17 exosite hits | recombinant ADAM10, EDANS/DABCYL FRET peptide cleavage, 3 h | inhibition, % at 6.95 µM | shares compounds with ADAM17 inh | AID 743256 | actives 47% (n = 2,900);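 active = mean inhibition over the triplicate runs exceeds the activity threshold set in the earlier primary screen, cut at about 20% in these data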;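 note: 0% = DMSO wells and 100% = marimastat wells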
ADAM17 confirm: confirmation of inhibitors of human ADAM17 | recombinant ADAM17, EDANS/DABCYL QFRET peptide cleavage | actives 65% (n = 2,900) | inhibition, % at 6.95 µM | shares compounds with ADAM17 inh;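 active = mean inhibition across replicates above the hit cutoff set in the primary screen, cut at about 8.5% in these data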;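 note: 0% = DMSO wells and 100% = marimastat wells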
* = called active by the depositor; . = no result given.

SMILES | TbMetRS inhib | PLC-gamma1 inh | PLC-beta3 inh | ADAM17 inh | ADAM10 inh | ADAM10 confirm | ADAM17 counter | ADAM10 counter | ADAM17 confirm
Cc1c(Cl)cccc1NC(=S)NCCC(C)C | 0 | -1 | 8 | -4 | -1 | . | . | . | .
COc1ccc(/C=N/NC(=O)Cc2csc(Nc3cccc(C(F)(F)F)c3)n2)cc1C | -1 | 4 | 1 | 13* | 28* | 6 | 2 | 33* | 20*
COc1ccc2cc(CN(Cc3cccs3)Cc3nnnn3Cc3ccccc3)c(=O)[nH]c2c1 | 0 | -17 | -22 | 0 | -14 | . | . | . | .
Cc1ccc(SCC2(O)CCN(S(=O)(=O)c3ccc(Cl)cc3)CC2)cc1 | 0 | 8 | 7 | 17* | 29* | 3 | 0 | 28* | 16*
CN1CCN(C(c2ccc(F)cc2)c2ccc3cccnc3c2O)CC1 (configuration not stated) | 0 | . | . | . | . | . | . | . | .
Cc1ccc(NS(=O)(=O)c2ccc(NC(=O)c3ccc(Br)o3)cc2)c(C)c1 | 0 | -1 | -2 | 11* | 23* | 6 | 2 | 32* | 15*
Cc1ccc(C(=O)NNC(=S)NC(=O)c2ccc(Cl)cc2)cc1 | -1 | 0 | -4 | 12* | 20* | 1 | 1 | 13 | 7
Cc1ccc(-n2c(SCC(=O)Nc3ccc(S(=O)(=O)Nc4nccs4)cc3)nnc2-c2cccs2)cc1 | . | -7 | -13 | 1 | 5 | . | . | . | .
O=C(O)c1ccc(N2C(=O)c3cccnc3C2=O)cc1 | 0 | 0 | 2 | -4 | 1 | . | . | . | .
Cc1ccc(NS(=O)(=O)c2ccc(NC(=O)CN(c3cc([N+](=O)[O-])ccc3C)S(C)(=O)=O)cc2)c(C)c1 | 0 | 2 | 3 | 11* | 21* | 4 | 1 | 54* | 28*
CCOC(=O)C1(CC2CCCCO2)CCN(S(=O)(=O)c2ccccc2)CC1 (configuration not stated) | -1 | 1 | -1 | -1 | -1 | . | . | . | .
OC(c1ccccc1)(c1nc(-c2cccc(F)c2)cs1)C(F)(F)F (configuration not stated) | 0 | -1 | -2 | 12* | 33* | 8 | 2 | 39* | 18*
Cc1ccc(NC(=S)NNC(=O)c2c(Cl)c(C)nn2C)cc1 | 0 | -1 | 2 | 1 | 1 | . | . | . | .
NS(=O)(=O)c1cccc(NC(=O)/C=C/c2cccs2)c1 | -1 | 1 | -7 | 0 | 2 | . | . | . | .
Cc1ccc(COn2c(-c3ccc(Cl)cc3Cl)nc3ncccc32)cc1 | -1 | -2 | -7 | -3 | -8 | . | . | . | .
COc1ccc(NC(=O)NCCc2c[nH]c3ccccc23)c(OC)c1 | 0 | 4 | -3 | 0 | 8 | . | . | . | .
O=C(NCC(=O)N1CCN(C(c2ccccc2)c2ccccc2)CC1)c1ccc(Br)o1 | 0 | 4 | -3 | 0 | 1 | . | . | . | .
O=C(OC(C(=O)Nc1cccc(C(F)(F)F)c1)c1ccccc1)C1CCCCC1 (configuration not stated) | 0 | 2 | 3 | 12* | 25* | 9 | 3 | 20* | 13*
CCOc1ccc(C(=O)Oc2cc(C)[nH]c(=O)c2[N+](=O)[O-])cc1 | 0 | 4 | 3 | -2 | -10 | . | . | . | .
CCOc1ccc(C(=O)CCC(=O)Nc2ccc(C)c(S(=O)(=O)N3CCCCC3)c2)cc1 | -1 | 2 | -1 | 9.1* | 28* | 6 | 3 | 27* | 13*
COCCOC(=O)c1c(C)n(C)c2ccc(OC(=O)c3c(OC)cccc3OC)cc12 | 0 | 2 | -5 | 10* | 21* | 6 | 1 | 13 | 9.1*
COc1cc(NC(=S)NCCC(c2ccccc2)c2ccccc2)cc(OC)c1 | 0 | -2 | -1 | 12* | 23* | 9 | 2 | 20* | 13*
O=C(COC(=O)c1ccc(Cl)c(S(=O)(=O)N2CCCCCC2)c1)Nc1ccccc1 | -1 | 3 | 1 | 10* | 20* | 12 | 3 | 49* | 27*
Cc1ccc(/C=C/C(=O)NCCc2cccc(Cl)c2)o1 | 0 | -3 | -13 | -3 | -3 | . | . | . | .
COc1ccccc1C(=O)NC(C)c1ccc(-n2ccnc2)cc1 (configuration not stated) | 0 | 1 | 0 | -1 | 2 | . | . | . | .
SMILES | TbMetRS inhib | PLC-gamma1 inh | PLC-beta3 inh | ADAM17 inh | ADAM10 inh | ADAM10 confirm | ADAM17 counter | ADAM10 counter | ADAM17 confirm
O=C(NCC1CCCO1)C(c1cccs1)N(Cc1ccccc1)C(=O)c1ccc(-c2ccccc2)[nH]1 (configuration not stated) | -1 | 2 | 2 | 12* | 30* | 12 | 4 | 18 | 14*
CCn1c2ccccc2c2cc(NS(=O)(=O)c3ccccc3C)ccc21 | -1 | 8 | 2 | 9.4* | 25* | 6 | 3 | 21* | 12*
COc1cccc(NC(=S)NCCC(c2ccccc2)c2ccccc2)c1 | 0 | 0 | -1 | 7 | 17 | . | . | . | .
FC(F)(F)c1cccc(NC(=S)NCc2ccc(Cl)cc2)c1 | 0 | 2 | 0 | 9.1* | 22* | 3 | 2 | 26* | 15*
COc1ccc(CN2CCN(c3ncnc4scc(-c5ccc(F)cc5)c34)CC2)cc1 | 0 | 1 | -5 | 3 | 4 | . | . | . | .
CCOC(=O)c1cc(-c2ccccc2)nc2c(O)cccc12 | 0 | 0 | 3 | 1 | 10 | . | . | . | .
COC(=O)[C@]12C[C@H](CC(=O)NCc3ccc(C)o3)C(=O)N(Cc3ccccc3)C1=C[C@H](C(C)C)O[C@@H]2C1CC1 | . | 2 | 8 | 1 | -4 | . | . | . | .
Cc1ccc(C)c(N2CCN(S(=O)(=O)c3ccc4c(c3)C(C)(C)C(=O)N4C)CC2)c1 | 0 | 1 | -4 | 7 | -9 | . | . | . | .
CC1(c2ccccc2)NC(=O)N(CC(=O)Nc2ccc(S(N)(=O)=O)cc2)C1=O (configuration not stated) | 0 | 4 | 1 | -2 | 1 | . | . | . | .
COc1cc(NC(=O)c2ccccc2)c(C)cc1NC(=O)CSc1nnc(-c2ccccc2F)n1-c1ccc(C)cc1 | . | -3 | -5 | 12* | 26* | 12 | 3 | 31* | 18*
Cc1cc(C)cc(NS(=O)(=O)c2ccc(NC(=S)NC(=O)c3ccc(Br)o3)cc2)c1 | -2 | 6 | -5 | 11* | 21* | 10 | 4 | 29* | 14*
